Published values collected from several papers.
Lines come from different studies, so protocols differ.

| Compound | tested on | test | system | conditions | endpoint | result |
| --- | --- | --- | --- | --- | --- | --- |
| Cn1c2cccc(=O)c-2nc2ccccc21 | – | – | PAMPA | 40 µM, 5 h, pH 7.4 | Papp | 8.6 ×10⁻⁶ cm/s |
| CC(=O)c1c([O-])cc(C)oc1=O.[Na+] | – | – | rat, serum | oral, 200 mg/kg | AUC(0-t) | 3190 µg·h/mL |
| [2H]C([2H])([18F])[C@]([2H])(N)C(=O)O | U-87 MG | – | bone | 110 min, tumour-bearing | tracer uptake | 1.73 %ID/g |
| Cn1cc2c3c1C(=O)C(N)=CC3=NCC2 | HCT-116 | cell growth or viability, MTT | – | 72 h | CC50 | 2 µM |
| C#CCN(C)CCCCCCOCc1ccc(CN(C)c2c3c(nc4ccccc24)CCCC3)cc1 | – | – | male Sprague-Dawley rat, plasma | intravenous, 1 mg/kg | AUC(0-inf) | 0.17 µg·h/mL |
| Cn1cc2c3c1C(=O)C(N)=CC3=[N+](C)CC2 | HCT-116 | cell growth or viability, MTT | – | 72 h | CC50 | 1 µM |
| C[C@]12CC[C@H]3[C@@H](CC=C4CC(O)CC[C@@]43CO)[C@@H]1CCC2O (some centres unmarked) | – | – | rat, plasma | intravenous, 1 mg/kg | AUC | 0.167 µg·h/mL |
| COCC1=N[C@@]2(O)[C@H](C(=O)N(C)OC)[C@@H](c3ccccc3)[C@]3(c4ccc(OC)cc4)Oc4cc(OC)cc(OC)c4[C@]23N1 | – | – | PAMPA | 50 µM, 30 min, pH 7.4 | Papp | 783 ×10⁻⁶ cm/s |
